# The entries come from a sample that favours hits as a whole.
# hDAT+cocaine: changed human dopamine transporter uptake under cocaine IC80; hit rate 1.3% among 110,000; LLC-PK1 hDAT cells, [14C]-dopamine uptake with cocaine IC80; actives deviate in either direction; B-score at 10 µM; Q01959;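 active = Z score or B-score, a plate-position-corrected score, falls beyond the plate's 99.7% confidence bounds, in either direction; inactive = both scores lie inside the 99.7% bounds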;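 also: scored against the spread of the other compound wells on the same plate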
# HEK293 NFkB inh: lowers PMA/ionomycin-induced NF-kB signal in HEK293 cells. HEK-293 NF-kB luciferase reporter, luminescence. inhibition, % at 3 µM. hit rate 0.21% among 62,000;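 active = inhibition above the mean of all tested compounds plus 3 SD, cut at about 40% in these data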;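 also: 0% = stimulated DMSO wells and 100% = 10 µM reference inhibitor 5653914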
#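 Reagent: PMA plus ionomycin mix as NF-kB-activating stimulus. Assay system: NF-kB luciferase reporter HEK-293 cells. Technique: luminescence from luciferase substrate reagent. Incubation: 1 h compound pre-incubation, 16 h PMA/ionomycin at 37 °C. Benchmarks: DMSO only as uninhibited control, 10 µM reference inhibitor as full inhibition. Repeats: tested once.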
# AP ELISA ortho: orthogonal test for alternative complement pathway inhibitors | hit rate 0.08% among 62,000 | inhibition, % at 5 µM | AID 1235 | Human serum alternative complement pathway, LPS-coated ELISA, C3 deposition; tested in compound mixtures;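 active = inhibition above 30% in each of the two pooled mixtures holding the compound, so the lower value exceeds 30%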;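 also: 0% = serum in Mg-EGTA without compound and 100% = EDTA serum blank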
#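 Medium: diluted human serum in Mg2+-EGTA GVB++. Assay system: human serum complement alternative pathway, C3 deposition onto LPS. Also added: Plate-bound LPS. Technique: Anti-C3 ELISA, OD 450 nm. Measure: percent inhibition. Incubation: 1 h at 37 °C. Dosing: 5 µM each compound, pools of ten, 50 µM per pool.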
# Ec RNAP inh: blocks E. coli RNA polymerase transcription. inhibition, %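 (tested at 10 µM)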. hit rate 0.2% among 62,000. AID 559. P0A8V2. fluorescence transcription assay; in the data active = inhibition above about 20%;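 also: 0% = enzyme without compound and 100% = no enzyme blank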
# D1 mod: allosteric modulators of human D1 dopamine receptor | P21728 | HEK293 D1, CRE-luciferase, dopamine EC30 potentiation; actives deviate in either direction | B-score at 10 µM | hit rate 5.9% among 58,000;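 active = luminescence count or its row- and column-corrected plate score outside the 99.7% band of the plate's sample wells, on either side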
# Target sequence (P21728 whole entry, looked up): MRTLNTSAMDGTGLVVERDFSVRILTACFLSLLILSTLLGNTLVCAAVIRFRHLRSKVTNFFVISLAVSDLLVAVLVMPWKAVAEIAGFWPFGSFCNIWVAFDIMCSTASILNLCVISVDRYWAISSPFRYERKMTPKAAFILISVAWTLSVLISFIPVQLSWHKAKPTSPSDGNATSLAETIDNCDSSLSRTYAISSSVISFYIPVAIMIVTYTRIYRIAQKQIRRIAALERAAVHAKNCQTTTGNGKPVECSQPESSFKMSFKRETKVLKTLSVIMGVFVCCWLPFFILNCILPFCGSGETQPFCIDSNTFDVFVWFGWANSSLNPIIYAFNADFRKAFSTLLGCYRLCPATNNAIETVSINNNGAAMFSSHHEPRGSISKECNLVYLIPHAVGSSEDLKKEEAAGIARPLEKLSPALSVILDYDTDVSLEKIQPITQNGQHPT
# D1 mod confirm: D1 receptor (human) allosteric modulation, confirmed; shares compounds with D1 mod; HEK293 D1 CRE-luciferase, dopamine EC30 potentiation; stronger effect = higher value; luminescence at 10 µM; hit rate 88% among 2,200;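 active = luminescence in either of two replicates above the same-plate mean plus 3 SD of the low-dose dopamine control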
# D1 ag no DA: activates D1 CRE-luciferase signal without dopamine present; shares compounds with D1 mod; HEK293 D1 CRE-luciferase, luminescence, no dopamine; stronger effect = higher value; luminescence at 10 µM; hit rate 0.8% among 1,900; in the data active = luminescence above about 3900
# Isoprot counter: counter-screen for D1 modulators: isoproterenol response in HEK293 cells. shares compounds with D1 mod. calls only at 10 µM. hit rate 63% among 2,200. HEK293 D1 CRE-luciferase, isoproterenol EC30 counter-screen;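 active = luminescence in either replicate above plate mean of wells with a partly effective reference agonist dose plus 3 SD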;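 also: isoproterenol raises cAMP through native beta-adrenoceptor Gs so signal bypasses D1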
# Starred values were filed as active, the others as inactive; i = inactive; . = no result given; + = active, no number.
SMILES,hDAT+cocaine,HEK293 NFkB inh,AP ELISA ortho,Ec RNAP inh,D1 mod,D1 mod confirm,D1 ag no DA,Isoprot counter
CCC(=O)n1nc(-c2ccccc2)nc1N,-0.668,.,.,.,.,.,.,.
O=C(Cn1c(N2CCN(c3ccccc3)CC2)nc2ccccc21)c1ccccc1,.,11.6,13.8,9.3,-0.383,.,.,.
COc1ccc(-c2nn(-c3ccccc3)cc2CO)cc1OC,0.52,11.7,17.8,1.9,6.68*,13160*,1752,+
CCOC(=O)c1[nH]c2ccccc2c1NC(=O)c1nonc1C,-1.42,16.6,-7.1,4.3,5.8*,11368*,1672,+
Cc1cc2n(n1)C(c1ccccc1)Nc1ccccc1-2 (stereo unspecified),-0.021,25.0,-1.5,6.4,13.9*,14996*,1724,+
CCCCc1cc2c(c(NC(C)=O)n1)c(=O)oc1ccccc12,-0.442,8.5,0.1,6.4,15.3*,14552*,1312,+
CCOC(=O)C1=C(C)NC(=O)NC1c1cn(-c2ccccc2)nc1-c1cccs1 (stereo unspecified),1.53,14.4,6.5,4.5,2.75*,10976*,1540,+
C=C1CCN([C@H](C(=O)NCc2ccco2)C(C)C)S(=O)(=O)c2ccccc21,0.961,.,.,.,.,.,.,.
S=C(NC1CCCCC1)c1ccc2c(c1)OCO2,-1.34,.,.,.,.,.,.,.
Cc1csc2nc(CNC(=O)C3CCCCC3)cn12,0.187,-3.8,-2.7,8.6,2.99*,7124,1524,i
Cc1ccc(OCc2nc(-c3ccc(-n4cccc4)cc3)no2)cc1C,0.599,.,.,.,.,.,.,.
CCOc1ccc(-c2nc(CSc3nncs3)cs2)cc1OC,-0.426,9.7,11.9,7.9,22.9*,21360*,.,+
C#CCOc1nc(OCC#C)nc(OCC#C)n1,-0.204,5.9,11.6,6.4,1.99,.,.,.
S=C1NC[C@H](Cc2cccc3ccccc23)N1CC1CCCCC1,-0.728,.,.,.,.,.,.,.
COc1ccc(-c2cc(C(=O)NCc3ccccc3)no2)cc1OC,-1.12,-7.6,14.7,4.3,4.62*,10196*,.,+
CCOC(=O)CNc1c(-c2ccc(O)cc2)nc2ccccn12,0.175,13.1,2.8,-0.3,0.204,.,.,.
CC(=O)Nc1ccc(S(=O)(=O)/N=C2\SCCN2S(=O)(=O)c2ccc(NC(C)=O)cc2)cc1,.,8.0,8.2,0.3,-0.254,.,.,.
CCO[C@H]1OC(C(=O)NCc2nc3ccccc3[nH]2)=C[C@@H](c2ccc(Br)cc2)[C@@H]1CCCO,0.184,.,.,.,.,.,.,.
O=S(=O)(c1ccc(NCCc2c[nH]c3ccccc23)nc1)N1CCOCC1,0.0476,5.3,7.9,-1.6,-0.514,.,.,.
COc1cc(OC)c2c(c1)C(=O)c1cc(OC)cc(OC)c1C2=O,-0.992,.,.,.,.,.,.,.
CC(C)Nc1nc(NC(C)C)nc(N(C)C(N)=O)n1,-0.102,5.8,13.8,5.2,7.72*,17056*,1584,+
Cn1c(=O)[nH]c(=O)c2c1nc(NC1CCCCC1)n2Cc1ccccc1,0.723,12.1,15.8,.,6.81*,8436*,1500,+
Cc1ccc(NS(=O)(=O)c2ccc(OCC(=O)N3CCOCC3)cc2)cc1,0.0594,.,.,.,.,.,.,.
Cc1oc(-c2ccccc2Cl)nc1CS(=O)CC(=O)NCc1cccs1 (stereo unspecified),0.398,.,.,.,.,.,.,.
N#CCc1nc2c3c4c(sc3ncn2n1)CCCC4,-0.153,.,-7.8,6.9,9.55*,11284*,1556,+
SMILES,hDAT+cocaine,HEK293 NFkB inh,AP ELISA ortho,Ec RNAP inh,D1 mod,D1 mod confirm,D1 ag no DA,Isoprot counter
O=C(OC1CCCCC1)c1ccc2c(c1)C1C=CCC1C(C(=O)O)N2 (stereo unspecified),.,7.2,-4.8,-6.2,.,.,.,.
Cc1ccc(Cn2c(-n3nc(C)cc3C)nc3c2c(=O)[nH]c(=O)n3C)cc1,0.722,8.8,-1.6,8.7,3.54*,9484*,1480,i
O=C1N/C(=N/c2ccccn2)SC1Cc1ccccc1 (stereo unspecified),0.00569,24.7,23.7,-6.3,4.55*,9704*,1888,i
Cn1c(=O)cc(N)n(Cc2ccccc2)c1=O,-0.31,.,.,.,.,.,.,.
O=C1OCCC1Sc1ncnc2sc3c(c12)CCC3 (stereo unspecified),-0.679,16.9,5.7,11.2,5.19*,7272*,1564,i
C=C(C)CN1CCN(c2c(CCC#N)c(C)c(C#N)c3nc4ccccc4n23)CC1,-0.485,.,.,1.8,5.38*,11364*,1768,+
CN1CCN(C2=C(Cl)C(=O)N(c3cccc(Cl)c3)C2=O)CC1,-0.00723,12.5,5.8,13.5,-0.209,.,.,.
COc1ccc(-c2cc(C(=O)N3CCOCC3)no2)cc1OC,0.0281,11.1,11.1,4.2,5.96*,11468*,1656,+
O=c1[nH]c2c(s1)C(c1ccco1)C1C3CCC(C3)C1S2 (stereo unspecified),-1.05,15.1,11.2,2.1,25.9*,19088*,1756,+
COc1ccc(Cl)cc1C(=O)CSc1nnnn1C1CCCC1,-0.591,-3.1,2.4,.,2.78*,6668*,1592,i
CCSc1oc(-c2ccco2)nc1S(=O)(=O)c1ccccc1,0.285,14.7,-10.1,11.2,2.97*,24204*,1844,+
Cc1cc(C(=O)N/N=C/c2cccc(OC(=O)c3ccco3)c2)n[nH]1,-0.22,.,.,.,.,.,.,.
CCn1ncc2c1C(=O)NC1c3ccccc3C(=O)N21 (stereo unspecified),-0.725,4.8,-1.7,8.4,16.6*,21460*,.,+
COc1ccc2[nH]c(=O)c(CN(Cc3cccs3)Cc3nnnn3C(C)(C)C)cc2c1,2.49*,13.3,3.6,12.9,5.28*,7020*,1520,i
O=C1NC(O)(c2ccccc2)Oc2ccccc21 (stereo unspecified),-0.172,.,.,.,.,.,.,.
CC(=O)Cc1nsc(NC(=O)c2cc(-c3cccc(C(F)(F)F)c3)oc2C)n1,-1.16,12.8,1.7,9.2,-0.266,.,.,.
COc1ccc(CCN2CCCn3c2nc2c3c(=O)n(Cc3ccccc3F)c(=O)n2C)cc1OC,0.745,5.5,9.3,.,6.28*,17816*,1740,i
CCCN1Cc2cccc(C(=O)Nc3ccc(CC)cc3)c2C1=O,-0.142,.,.,.,.,.,.,.
COc1ccc(S(=O)(=O)N2CCC(C(=O)NCc3ccccn3)CC2)cc1C,0.193,17.5,12.0,4.4,0.321,.,.,.
CC(C)CCn1c(N2CCN(c3cccc(Cl)c3)CC2)nc2c1c(=O)[nH]c(=O)n2C,0.059,30.0,26.8,4.7,15.2*,18092*,1700,+
CCOC(=O)c1oc2ccccc2c1NC(=O)COC,0.064,13.1,3.0,7.1,20.5*,20772*,1584,+
COC(C/C=C\[C@H](O)[C@@H](C)OCc1ccccc1)OC,-0.247,.,.,.,.,.,.,.
C=CCNC(=O)c1c(CSc2ccc(Cl)cc2)noc1C(=O)NCc1ccccc1,0.986,.,.,.,.,.,.,.
c1nc(N2CCOCC2)c2sc3nc(N4CCOCC4)c4c(c3c2n1)CCCC4,.,7.6,.,.,0.545,.,.,.

# Compound activity (PubChem BioAssay)
